28 molecules from ChEMBL document CHEMBL3822419, “Rational Design of Potent and Selective Inhibitors of an Epoxide Hydrolase Virulence Factor from Pseudomonas aeruginosa” (J Med Chem, 2016) can be followed below.

≈ marks a conversion by molar mass, not a printed value.

Data set [1] in a line: Inhibition of Pseudomonas aeruginosa recombinant His-tagged CFTR inhibitory factor expressed in expressed in Top10 Escherichia coli cells assessed as formation of 6-methoxy-2-naphthaldehyde preincubated for 5 mins followed by addition of CMNGC as substrate measured for 10 mins in presence of BSA by fluorescent-based assay.
In data set [2] the target is T1, Epoxide hydrolase 1 (Homo sapiens, UniProt P07099).
T1 sequence (P07099 whole entry): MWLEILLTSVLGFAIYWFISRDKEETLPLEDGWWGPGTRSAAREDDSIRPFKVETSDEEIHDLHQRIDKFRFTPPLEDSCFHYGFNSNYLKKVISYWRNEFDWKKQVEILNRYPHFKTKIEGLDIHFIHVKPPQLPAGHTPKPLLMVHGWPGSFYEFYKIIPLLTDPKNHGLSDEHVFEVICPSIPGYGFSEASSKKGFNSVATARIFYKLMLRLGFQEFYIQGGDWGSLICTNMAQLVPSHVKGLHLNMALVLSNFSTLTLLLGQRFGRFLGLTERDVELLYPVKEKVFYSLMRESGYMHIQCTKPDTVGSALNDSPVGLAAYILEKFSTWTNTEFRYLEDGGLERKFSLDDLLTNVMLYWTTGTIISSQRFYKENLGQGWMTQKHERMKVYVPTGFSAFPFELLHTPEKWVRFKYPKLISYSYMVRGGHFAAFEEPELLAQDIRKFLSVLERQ
The data set is described as follows: Inhibition of recombinant human mEH expressed in baculovirus expression system assessed as formation of 6-methoxy-2-naphthaldehyde preincubated for 5 mins followed by addition of CMNGC as substrate by fluorescent-based assay.

Data set [3] can be described thus: Stability in human liver microsomes assessed as compound remaining measured after 60 mins in presence of NADPH by LC-MS/MS analysis. Format: ADME. The conditions noted are these: read-out: Stability.
Data set [4] can be described thus: Protein binding in Balb/c mouse plasma at 1 uM by rapid equilibrium dialysis method. The format is ADME, cell-free. The method, boiled down: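 Mouse plasma protein binding measured at 1 µM compound by rapid equilibrium dialysis.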
(In general: In equilibrium dialysis only unbound substance equilibrates across the membrane.)

Data set [5] can be described thus: Agonist activity at thyroid hormone receptor in rat GH3 cells expressing TRE measured after 24 hrs in presence of T3 by luciferase reporter gene assay. The format is cell-based. The conditions noted are these: GH3, 24 h. The method, boiled down:
(§1)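 GH3.TRE-Luc cells grown in regular growth medium, then seeded into 24-well plates for 24 h. Cells exposed 24 h with or without T3 plus test chemical in DMSO, kept at 0.5% (v/v) in exposure medium. Viability by total protein (BCA assay). Luciferase activity read on lysed cells.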
In general terms: In a reporter assay the amount or activity of a reporter protein is the signal.

The test system of data set [6] is Liver microsome. The data set is described as follows: Half life in human liver microsomes measured after 60 mins in presence of NADPH by LC-MS/MS analysis. The format is ADME. The conditions noted are these: 1 h.
Data set [7] is described as follows: Antagonist activity at thyroid hormone receptor in rat GH3 cells expressing TRE at 10 uM measured after 24 hrs in presence of T3 by luciferase reporter gene assay. The format is cell-based. The following applies: GH3, 24 h. An outline of the steps:
as §1

The nature of data set [8]: Stability in rat GH3 cells expressing TRE and luciferase gene assessed as percentage remaining at 10 uM measured after 24 hrs. The conditions noted are these: read-out: Stability. Format: ADME, cell-based. The method, boiled down:
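Compound at 10 µM initial concentration incubated 24 h with GH3.TRE-Luc cells. Read-out is percentage of compound remaining, given as mean±SD.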

For data set [9], the target named is T2, Bifunctional epoxide hydrolase 2 (Homo sapiens, UniProt P34913).
T2 sequence (P34913 whole entry): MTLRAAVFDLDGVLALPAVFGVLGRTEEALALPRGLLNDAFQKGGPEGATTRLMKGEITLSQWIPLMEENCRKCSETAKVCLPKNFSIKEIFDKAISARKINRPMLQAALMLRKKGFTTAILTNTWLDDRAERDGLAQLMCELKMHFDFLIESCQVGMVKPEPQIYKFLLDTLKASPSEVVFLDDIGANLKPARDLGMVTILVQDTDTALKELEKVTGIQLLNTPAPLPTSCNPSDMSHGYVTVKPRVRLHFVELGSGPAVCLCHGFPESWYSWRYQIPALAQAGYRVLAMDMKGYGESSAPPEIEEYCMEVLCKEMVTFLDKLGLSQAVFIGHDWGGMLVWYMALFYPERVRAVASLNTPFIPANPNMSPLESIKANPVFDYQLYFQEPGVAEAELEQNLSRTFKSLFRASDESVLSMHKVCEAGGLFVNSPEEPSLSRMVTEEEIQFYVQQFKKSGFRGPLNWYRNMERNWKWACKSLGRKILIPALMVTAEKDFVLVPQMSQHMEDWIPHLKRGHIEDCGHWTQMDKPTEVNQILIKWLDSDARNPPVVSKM
The data set is described as follows: Inhibition of recombinant human sEH expressed in insect High Five cells preincubated for 5 mins followed by addition of t-DPPO as substrate measured after 10 mins by liquid scintillation counter method. The format is cell-based, BTI-TN-5B1-4.

Data set [10] is described as follows: Equilibrium solubility of the compound in sodium phosphate buffer at pH 7.4 measured after 24 hrs by LC-MS/MS analysis. The format is physicochemical.
The nature of data set [11]: Cytotoxicity against human CFBE cells at 10 uM by Cytotox 96 non-radioactive cytotoxicity assay. The format is cell-based.
The test system of data set [12] is GH3. Nature of the data set: Cytotoxicity against rat GH3 cells expressing TRE and luciferase gene assessed as cell viability. The format is cell-based. The method, boiled down:
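GH3.TRE-Luc cells were seeded in 24-well plates for 24 h, then exposed for 24 h to test chemical in DMSO (0.5% v/v final), with or without T3. Viability per well was taken as total protein by BCA assay. Compounds were tested up to 10 µM.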

Regarding `C#Cc1cc(Oc2c(Cl)cc(NC(=O)CC(=O)OCC)cc2Cl)ccc1O`, in data set [1], the IC50 was 2.9 µM.
Same read-out and setting: as for `CCOC(=O)CC(=O)Nc1cc(Cl)c(Oc2ccc(O)cc2)c(Cl)c1`, the figure is greater than 50 µM; as for `CC(C)c1cc(Oc2c(Br)cc(N)cc2Br)ccc1O`, 9.7 µM.
`CCC(=O)Nc1cc(Cl)c(Oc2ccc(O)c(-c3ccc(C(=O)O)cc3)c2)c(Cl)c1`: the IC50 in data set [1] amounted to 10.5 µM.
On the same count and under the same terms, as for `CCC(=O)Nc1cc(Cl)c(Oc2ccc(O)c(-c3ccc(C(=O)NC)cc3)c2)c(Cl)c1`, the figure is 1.7 µM.
The same measure, in the same setting: as for `CCOC(=O)CC(=O)Nc1cc(Br)c(Oc2ccc(OC)c(C(C)C)c2)c(Br)c1`, the figure is greater than 25 µM; as for `CCOC(=O)CC(=O)Nc1cc(Cl)c(Oc2ccc(O)c(I)c2)c(Cl)c1`, 3.8 µM.
In the case of `CCCCCCCCCSC(C)C(N)=O` (configuration not stated), the IC50 in data set [2] was 6 µM.
For the molecule `CCOC(=O)CC(=O)Nc1ccc(Oc2ccc(O)c(C(C)C)c2)c(Cl)c1`, the IC50 in data set [1] amounted to 11.6 µM.
The same measure, in the same setting: in the case of `CCC(=O)Nc1cc(Cl)c(Oc2ccc(O)c(-c3ccc(S(N)(=O)=O)cc3)c2)c(Cl)c1` it was 2 µM.
In the case of `CCC(=O)Nc1cc(Cl)c(Oc2ccc(O)c(-c3ccccc3)c2)c(Cl)c1`, in [1], the IC50 stood at 1.4 µM. Further, in data set [3], the remaining at 1 h was determined as 63%.
For the molecule `CCOC(=O)CC(=O)Nc1cc(Cl)c(Oc2ccc(O)cc2Br)c(Cl)c1`, the IC50 in data set [1] amounted to 29.3 µM.
For the molecule `CCOC(=O)CC(=O)Nc1cc(Cl)c(Oc2ccc(O)c(C(C)C)c2)c(Cl)c1`, in [1], the 50% inhibitory concentration (IC50) amounted to 3.8 µM.
On the same count and under the same terms, as for `CCC(=O)Nc1cc(Cl)c(Oc2ccc(O)c(-c3cccc(C#N)c3)c2)c(Cl)c1`, the figure is 0.58 µM.
Same read-out and setting: in the case of `CC(=O)Nc1cc(Br)c(Oc2ccc(O)c(C(C)C)c2)c(Br)c1` it was 8.8 µM; in that of `CCOC(=O)CC(=O)Nc1cc(Br)c(Oc2cccc(C(C)C)c2)c(Br)c1`, greater than 50 µM; in that of `CCC(=O)Nc1cc(Cl)c(Oc2ccc(O)c(-c3ccc(NC(C)=O)cc3)c2)c(Cl)c1`, 15.6 µM.
Turning to `CCOC(=O)CC(=O)Nc1cc(Cl)c(Oc2ccc(O)c(Br)c2)c(Cl)c1`, the half-inhibitory concentration (IC50) in [1] worked out at 4.9 µM.
For the molecule `CCOC(=O)CCC(=O)Nc1cc(Br)c(Oc2ccc(O)c(C(C)C)c2)c(Br)c1`, in data set [1], the IC50 is 5.5 µM.
`CC(C)c1cc(Oc2c(Br)cc(NC(=O)CCC(=O)O)cc2Br)ccc1O`: the concentration for half-maximal inhibition (IC50) in data set [1] was found to be 3.2 µM.
For the molecule `CCOC(=O)CC(=O)Nc1cc(Cl)c(Oc2ccc(O)c(C(F)(F)F)c2)c(Cl)c1`, in data set [1], the IC50 came to 3 µM.
As to `CCC(=O)Nc1cc(Cl)c(Oc2ccc(O)c(-c3cccc(C(N)=O)c3)c2)c(Cl)c1`, the IC50 in [1] is 0.46 µM.
For `CCC(=O)Nc1cc(Cl)c(Oc2ccc(O)c(-c3ccc(C(C)=O)cc3)c2)c(Cl)c1`, the IC50 in data set [2] was determined as 97.8 µM; in data set [1], 0.35 µM; in data set [9], 7.7 µM. The PPB in data set [4] is greater than 99%. Further, in [5], the EC50 was greater than 10 µM. Further, the t1/2 in data set [6] was found to be 5.7 min. Besides, in [7], the inhibition at 10 µM was determined as 33%. Besides, in [8], the remaining at 24 h, 10 µM was 74%. In addition, in [10], the solubility (thermodynamic) at 24 h was less than 0.04 µM.
As for `CCOC(=O)CC(=O)Nc1cc(Br)c(Oc2ccc(O)c(C(C)C)c2)c(Br)c1`, the IC50 in [1] was found to be 6.7 µM.
Consider `CCC(=O)Nc1cc(Br)c(Oc2ccc(O)c(C(C)C)c2)c(Br)c1`, for which, in data set [1], the IC50 turned out to be 7.5 µM.
For `CCC(=O)Nc1cc(Cl)c(Oc2ccc(O)c(-c3ccc(C(N)=O)cc3)c2)c(Cl)c1`, the IC50 in data set [2] was 17.2 µM; in data set [1] it was 0.35 µM; in data set [9] it was 8.6 µM. Besides, the PPB in data set [4] was greater than 99%. The Activity result in data set [11] and in [12] was “Non-toxic” in each case. For the same molecule, in [5], the half-maximal effective concentration (EC50) was greater than 10 µM. Moreover, the t1/2 in data set [6] is recorded as 15 min. For the same molecule, in data set [7], the inhibition at 10 µM stood at 66%. Further, the remaining at 24 h, 10 µM in [8] came to 106%. Also, in data set [10], the thermodynamic solubility at 24 h was 0.17 µM (≈ 0.0757 µg/mL).
On to `CCC(=O)Nc1cc(Cl)c(Oc2ccc(O)c(-c3ccc(NC(N)=O)cc3)c2)c(Cl)c1`, for which the IC50 worked out at 26.3 µM in data set [2], 0.29 µM in data set [1] and 7.5 µM in data set [9]. Also, in data set [4], the PPB was greater than 99%. Also, the Activity entry in data set [11] and in data set [12] was “Non-toxic” each time. The EC50 in data set [5] is greater than 10 µM. Moreover, the t1/2 in data set [6] worked out at 29 min. Besides, the inhibition at 10 µM in data set [7] came out at 28%. Besides, in data set [8], the remaining at 24 h, 10 µM turned out to be 103%. The solubility (thermodynamic) at 24 h in data set [10] worked out at 21 µM (≈ 9.67 µg/mL).
Consider `CCC(=O)Nc1cc(Cl)c(Oc2ccc(O)c(-c3ccc(C#N)cc3)c2)c(Cl)c1`, for which, in [1], the IC50 stood at 11.9 µM.

The term IC50 denotes the concentration that gives 50% inhibition. Broadly, the EC50 is the concentration that produces a half-maximal response. A word on the inhibition: it is the share of the control response that was lost under treatment. Broadly, the solubility (thermodynamic) is solubility found after equilibrating the solid with the medium.
